Assay outcomes as filed in PubChem.
Hits are enriched below; roughly 4.6% of the tested compounds scored in any of these assays.
OX1R antag-1 – blocks the human orexin 1 receptor; O43613; CHO/OX1R cells, Fluo-8 calcium fluorescence, orexin A; inhibition, % at 5 µM; 330,000 tested, 0.43% active; AID 434989;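 active = inhibition above its plate's threshold, mean inhibition of all tested compounds on the plate plus 3 SD, cut at about 37% in these data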;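 also: 0% = orexin A challenge wells and 100% = SB-334867-A antagonist wells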
TAAR1 ag – human TAAR1 agonism. activation, % at 3 µM. CHO RD-HGA16 TAAR1, Fluo-8 calcium fluorescence; vehicle wells 0%, saturating PEA agonist 100%. 360,000 tested, 0.99% active. AID 624467;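 active = activation above the mean activation of all test compounds in the run plus 3 SD, cut at about 38% in these data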
Target sequence (Q96RJ0 whole entry, looked up): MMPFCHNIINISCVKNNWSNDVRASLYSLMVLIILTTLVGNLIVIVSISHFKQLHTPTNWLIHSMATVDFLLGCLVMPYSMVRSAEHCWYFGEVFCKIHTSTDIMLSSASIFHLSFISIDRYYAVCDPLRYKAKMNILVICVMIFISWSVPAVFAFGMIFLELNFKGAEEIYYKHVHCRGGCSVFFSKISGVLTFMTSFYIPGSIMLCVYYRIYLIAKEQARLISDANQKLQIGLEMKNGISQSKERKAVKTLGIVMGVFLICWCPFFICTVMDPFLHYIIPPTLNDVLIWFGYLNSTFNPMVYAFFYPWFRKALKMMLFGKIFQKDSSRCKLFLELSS
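System: CHO-derived RD-HGA16 cells with stable Gα16 and human TAAR1. Times: 17-24 h plating, Fluo-8 75 min 37 °C, 30 min RT. Measured by: calcium-sensitive Fluo-8 signal, excitation 470-495, emission 515-575 nm. Read-out basis: % activation relative to PEA EC100 response. Control set: DMSO and PEA EC100. Repeats: no replicates (n 1).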
GPR7 antag – antagonists of human GPR7 (neuropeptides B/W receptor 1). GPR7-expressing cells, fluorescence antagonist assay. inhibition, % at 4.4 µM. P48145. 290,000 tested, 1.1% active; in the data active = inhibition above about 16%, passing the limit was not always enough;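 also: cells stimulated with the agonist NPW; 0% = agonist with vehicle and 100% = vehicle without agonist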
Target sequence (P48145 whole entry, looked up): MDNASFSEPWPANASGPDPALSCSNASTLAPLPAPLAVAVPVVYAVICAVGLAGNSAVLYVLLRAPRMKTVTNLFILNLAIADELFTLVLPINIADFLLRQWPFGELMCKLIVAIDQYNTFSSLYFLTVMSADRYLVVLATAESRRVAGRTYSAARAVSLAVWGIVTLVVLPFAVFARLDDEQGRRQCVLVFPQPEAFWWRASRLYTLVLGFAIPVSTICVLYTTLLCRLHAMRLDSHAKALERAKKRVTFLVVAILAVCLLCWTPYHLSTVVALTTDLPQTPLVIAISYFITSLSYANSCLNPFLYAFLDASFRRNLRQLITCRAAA
OX1R antag-2 – OX1R (human) antagonism | O43613 | OX1R-expressing cells, FRET antagonist read-out | inhibition, % at 6.6 µM | 330,000 tested, 1.8% active; in the data active = inhibition mostly above about 38%, no sharp cut-off; inactive = mostly below about 40%;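 also: 0% = agonist challenge alone and 100% = reference antagonist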
TAAR1 antagonist – antagonists of human TAAR1; 360,000 tested, 1.5% active; Q96RJ0; CHO RD-HGA16 TAAR1, Fluo-8 calcium fluorescence, antagonist; AID 624466; inhibition, % at 3 µM;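 active = inhibition above a per-plate cutoff, the mean inhibition of test compounds on that plate plus 3 SD, cut at about 49% in these data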;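 also: 0% = DMSO plus EC80 beta-PEA response and 100% = DMSO alone without agonist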
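Assay system: RD-HGA16 CHO cells with stable hTAAR1 and Gα16 / Reagent: EC80 β-phenethylamine stimulus / Doses: 3 µM, single point / Timing: dye loading 75 min at 37 °C, then 30 min room temperature / Measured by: Fluo-8 intracellular calcium dye fluorescence, real-time kinetic reads / Controls: vehicle wells and EC80 agonist wells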
CHO parental Ca – counter-screen for OX1R antagonists: effect in parental CHO cells | parental CHO-K1, ATP-induced calcium, Fluo-8 fluorescence | inhibition, % at 5.6 µM | AID 463079 | 330,000 tested, 0.63% active;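 active = inhibition above that plate's mean sample inhibition plus 3 SD, cut at about 26% in these data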;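 also: 0% = ATP-challenged DMSO wells and 100% = DMSO wells without ATP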
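Assay system – parental CHO cells · Reagent – ATP stimulus · Detection – intracellular calcium via Fluo-8 no-wash fluorescent dye · Evaluation – percent inhibition of ATP-evoked calcium rise, normalized to controls · Controls – ATP wells versus no-ATP DMSO wells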
Starred values were filed as active, the others as inactive; x = not tested or not shown.

SMILES	OX1R antag-1	TAAR1 ag	GPR7 antag	OX1R antag-2	TAAR1 antagonist	CHO parental Ca
COc1ccc(NC(=O)CS(=O)(=O)Cc2ccccc2)c([N+](=O)[O-])c1	-27	0	-5	50*	-4	-18
Cc1cc(C(=O)N2CCN(c3ccccc3O)CC2)c(C)o1	-21	10	x	13	22	-20
Clc1ccc(Br)c(-c2nc3ccccc3[nH]2)c1	x	0	x	x	-7	x
O=C(O)C(Cc1c[nH]c2ccccc12)NS(=O)(=O)c1ccc(Cl)c(C(F)(F)F)c1 (stereo unspecified)	-9	0	-9	2	3	-4
CCC(=O)NC(=S)Nc1ccc(NC(=O)COc2ccc(Cl)c(C)c2)cc1	-24	2	-6	19	3	-3
COC(=O)c1cccc(NC(=O)Nc2ccc(Cl)cc2)c1	24	11	-8	21	23	46*
O=c1c(NCCc2ccc(Cl)cc2)c(-c2ccccc2)c1=O	-9	42*	-3	2	-21	-4
Cc1ccc(NC(=O)CC2SC3=NCCN3C2=O)cc1 (stereo unspecified)	14	2	-9	8	8	33*
CC(C)=CC(=O)NCCc1ccccc1	7	42*	-10	6	14	-17
O=C(CCc1ccccc1)OCC(=O)c1cccc([N+](=O)[O-])c1	-8	-1	-20	32	-7	-5
CC(=O)N(CCc1ccccc1)Cc1cc2ccc(C)c(C)c2[nH]c1=O	-25	41*	21	9	11	-16
Oc1ccc(-c2nc3ccccn3c2NCc2ccco2)cc1	2	19	-7	19	52*	3
CN1CCn2cnc(C(=O)N[C@@H](Cc3ccccc3)C(=O)OC(C)(C)C)c2C1=O	x	1	x	x	-10	x
CCc1ccc(C(=O)Cn2cnc3cc([N+](=O)[O-])ccc3c2=O)cc1	-16	0	-3	29	5	-8
COc1cc(NC(=O)COc2cccc3c2OC(C)(C)C3)cc(OC)c1OC	26	13	x	24	59*	7
CCOc1cccc(-c2cc(NCCc3ccccn3)n3nccc3n2)c1	x	4	x	x	-8	x
COC(=O)C(Cc1ccccc1)NC(=O)CNC(=O)c1sc2ccccc2c1Cl (stereo unspecified)	-7	1	-1	29	2	4
Cc1cc(Oc2cccnc2)ccc1NC(=O)Cc1c(C)[nH]c2ccccc12	x	-2	x	x	13	x
CCc1ccc(C(O)c2ncc(-c3ccccc3Cl)[nH]2)cc1 (stereo unspecified)	x	9	x	x	12	x
CC(C)OCCCN(C)C1CCN(S(=O)(=O)c2ccc(-c3cc(C(F)(F)F)no3)s2)CC1	-7	5	20	15	-7	-9
CCOCCCNC(=O)/C(C#N)=C/c1cc(OC)c(O)c([N+](=O)[O-])c1	-9	2	11	42*	-23	12
CC(NC(=O)Nc1nnc(C(F)(F)F)s1)(C(F)(F)F)C(F)(F)F	51*	8	11	59*	2	60*
CCc1cc2c(nc1CC)CCCN2S(=O)(=O)c1ccccc1	x	1	x	x	-18	x
COc1ccc2oc(C(=O)OC(C)C(=O)NCc3ccccc3)c(C)c2c1 (stereo unspecified)	-33	0	x	6	-2	-35
C=CCOc1cccc(C(=O)N2CCCC(Nc3ccc(F)cc3)C2)c1 (stereo unspecified)	-18	4	-1	26	-9	-17
SMILES	OX1R antag-1	TAAR1 ag	GPR7 antag	OX1R antag-2	TAAR1 antagonist	CHO parental Ca
O=C(C1CCCN(S(=O)(=O)c2cccc3nsnc23)C1)N1CC=C(c2ccccc2)CC1 (stereo unspecified)	-14	10	4	34	50*	21
COC(=O)c1ccccc1NC(=O)CCCn1nc([N+](=O)[O-])c(Br)c1C	4	-1	-2	75*	-5	-17
CC(=O)Nc1cccc(NC(=O)CSc2ccc(-c3ccccn3)nn2)c1	-10	1	-14	19	-4	-30
CCC(=O)Nc1ccc(N/C(N)=N/c2nc(C)cc(C)n2)cc1	-17	4	6	-1	-7	0
Cc1nn(C)c(Nc2ccc(Br)cc2)c1Br	40*	6	8	50	8	71*
CN1CCN(C(=O)c2ccc3c(c2)S(=O)(=O)c2ccccc2C3=O)CC1	-7	2	-1	76*	-15	-8
CCn1c(=O)c(C(=O)NNC(=O)c2ccccc2Cl)c(O)c2ccccc21	-27	54*	6	34	15	-8
c1ccc(-c2nnc(-c3ccccc3)c(-c3c[nH]c4ccccc34)n2)cc1	-10	6	19	32	0	1
COc1ccccc1C(=O)OCC#CCSc1nnc(-c2cccc3ccccc23)o1	18	11	x	49*	31	-11
COc1ccc(-c2nnc(Nc3ccc(CC(N)=O)cc3)c3ccccc23)cc1	-15	-2	-2	21	1	-23
CCOC(=O)C1CCCN(C(=S)Nc2ccc(S(=O)(=O)N3CCOCC3)cc2)C1 (stereo unspecified)	-9	46*	x	3	33	0
COc1ccc(NC(=O)c2cccc(NC(=O)c3ccccc3)c2)cc1	-12	6	12	17	23	-19
CC1CN(C(=O)c2ccc(S(=O)(=O)Nc3cccc(C(F)(F)F)c3)cc2)CC(C)O1 (stereo unspecified)	2	59*	x	1	17	12
Cc1oc(-c2cccs2)cc1C(=O)N1CCCC(C)(C(=O)O)C1 (stereo unspecified)	x	2	x	x	-2	x
O=C(CCC1CCCCC1)Nc1cccnc1	-16	11	17	11	-9	0
Nc1nc(CSC(=S)N2CCCCC2)nc(Nc2ccccc2)n1	11	16	15	69*	10	-22
O=C(NCCNC(=O)c1ccc(-c2cccc(Cl)c2)o1)c1cnccn1	x	28	x	x	32	x
O=S1(=O)N[C@@H](Cc2ccccc2)COc2cc(N3CC[C@H](O)C3)ccc21	x	3	x	x	6	x
Cc1cccc2cc(C#N)c(SCC(=O)N3CC(=O)Nc4ccccc43)nc12	14	5	2	71*	13	0
CCCCNc1c(-c2ccc(SC(C)CC)cc2)nc2ccccn12 (stereo unspecified)	56*	12	x	61	96*	87*
CCOC(=O)CSc1nc2c(c(-c3ccc(C)o3)c1C#N)CCCC2	-32	8	-7	15	42	33*
O=c1c2ccccc2[nH]c(=S)n1C1CCCCC1	-19	40*	6	-3	26	11
